Assay results as given in the RNAGym collection of RNA variant scans (doi:10.1038/s41586-018-0170-7).

B1: tRNA (parent)
chain: GUUCCGUUGGCGUAAUGGUAACGCGUCUCCCUCCUAAGGAGAAGACUGCGGGUUCGAGUCCCGUACGGAACG

Variants of: B1
Assay: yeast fitness, log relative to wild type (ln ratio); higher = fitter; tRNA-Arg(CCU), competitive growth, 37 C, 1 M NaCl
How it was run: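 Two independent transformations put a combinatorial tRNA-Arg(CCU) variant library on a HIS3 centromeric plasmid into BY4742 lacking the chromosomal gene. Pools were grown in SC-HIS at 30 °C for 4 generations, then in SC-HIS 1M NaCl at 37 °C for ~6.5 generations (~26.5 h), with three outputs taken per input. Fitness compares a genotype's generations with the wild type's as a natural log ratio. Those generations are OD-scaled log2 output/input frequencies, inverse-variance weighted across replicates, from 125 bp paired-end Illumina counts.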

Variant | yeast fitness (ln)
AUUCCAUUGGCGUAAUGGUAACGCGUCUCCCUCCUAAGGAGACGACUGCGGGUUCGAGUCCCGUAAGGAGUG | -0.297
GGUCCGUUGGCGUAAUGGUAACGCGUCUCCCUCCUAAGGAGAAGAUUGCGGGUUCGAGUCCCGUAAGGGUUG | -0.34
AGUCCUUUGGCGUAAUGGUAACGCGUCUCCCUCCUAAGGAGAAGACUGCGGGUUCGAGUCCCGUAUGGAGUG | -0.264
ACUCCGUUGGCGUAAUGGUAACGCGUCUCCCUCCUAAGGAGAAGAUUGCGGGUUCGAGUCCCGUACGGGUCG | -0.016
ACUCCGUUGGCGUAAUGGUAACGCGUCUCCCUCCUAAGGAGAAGAUUGCGGGUUCGAGUCCCGUAUGGAACG | -0.00756
AUUCCGUUGGCGUAAUGGUAACGCGUCUCCCUCCUAAGGAGACGACUGCGGGUUCGAGUCCCGUAAGGAAUG | -0.275
ACUCCGUUGGCGUAAUGGUAACGCGUCUCCCUCCUAAGGAGACGACUGCGGGUUCGAGUCCCGUAUGGAGUG | -0.272
GUUCCUUUGGCGUAAUGGUAACGCGUUUCCCUCCUAAGGAGACGAUUGCGGGUUCGAGUCCCGUAUGGGUCG | -0.416
GGUCCUUUGGCGUAAUGGUAACGCGUUUCCCUCCUAAGGAGAAGACUGCGGGUUCGAGUCCCGUACGGAACG | -0.0917
GGUCCGUUGGCGUAAUGGUAACGCGUUUCCCUCCUAAGGAGAAGACUGCGGGUUCGAGUCCCGUACGGAGUG | -0.178
GUUCCGUUGGCGUAAUGGUAACGCGUCUCCCUCCUAAGGAGACGAUUGCGGGUUCGAGUCCCGUAAGGAUCG | -0.0196
GGUCCUUUGGCGUAAUGGUAACGCGUUUCCCUCCUAAGGAGACGACUGCGGGUUCGAGUCCCGUACGGGAUG | -0.439
AUUCCAUUGGCGUAAUGGUAACGCGUUUCCCUCCUAAGGAGACGAUUGCGGGUUCGAGUCCCGUAUGGGGUG | -0.324
AUUCCUUUGGCGUAAUGGUAACGCGUUUCCCUCCUAAGGAGAAGACUGCGGGUUCGAGUCCCGUAAGGAACG | -0.254
GCUCCUUUGGCGUAAUGGUAACGCGUCUCCCUCCUAAGGAGAAGAUUGCGGGUUCGAGUCCCGUAUGGAACG | -0.12
AUUCCGUUGGCGUAAUGGUAACGCGUCUCCCUCCUAAGGAGACGAUUGCGGGUUCGAGUCCCGUAAGGAGUG | -0.191
GGUCCAUUGGCGUAAUGGUAACGCGUUUCCCUCCUAAGGAGACGACUGCGGGUUCGAGUCCCGUAAGGAUCG | -0.176
AUUCCGUUGGCGUAAUGGUAACGCGUCUCCCUCCUAAGGAGAAGACUGCGGGUUCGAGUCCCGUAUGGAGUG | -0.287
GGUCCUUUGGCGUAAUGGUAACGCGUUUCCCUCCUAAGGAGACGAUUGCGGGUUCGAGUCCCGUACGGAUUG | -0.228
GCUCCGUUGGCGUAAUGGUAACGCGUUUCCCUCCUAAGGAGACGAUUGCGGGUUCGAGUCCCGUAAGGAACG | -0.0384
GCUCCUUUGGCGUAAUGGUAACGCGUCUCCCUCCUAAGGAGAAGAUUGCGGGUUCGAGUCCCGUAAGGAGCG | -0.013
AUUCCUUUGGCGUAAUGGUAACGCGUCUCCCUCCUAAGGAGACGACUGCGGGUUCGAGUCCCGUACGGAACG | -0.192
GUUCCUUUGGCGUAAUGGUAACGCGUCUCCCUCCUAAGGAGAAGAUUGCGGGUUCGAGUCCCGUAUGGAUCG | -0.297
GGUCCGUUGGCGUAAUGGUAACGCGUCUCCCUCCUAAGGAGACGAUUGCGGGUUCGAGUCCCGUACGGAGCG | -0.0614
GGUCCAUUGGCGUAAUGGUAACGCGUUUCCCUCCUAAGGAGAAGAUUGCGGGUUCGAGUCCCGUAUGGAACG | -0.206

Variant | yeast fitness (ln)
AGUCCGUUGGCGUAAUGGUAACGCGUCUCCCUCCUAAGGAGACGAUUGCGGGUUCGAGUCCCGUAAGGAACG | -0.156
GCUCCAUUGGCGUAAUGGUAACGCGUCUCCCUCCUAAGGAGACGACUGCGGGUUCGAGUCCCGUAUGGGUCG | -0.232
GGUCCUUUGGCGUAAUGGUAACGCGUCUCCCUCCUAAGGAGACGAUUGCGGGUUCGAGUCCCGUAAGGAAUG | -0.154
AUUCCUUUGGCGUAAUGGUAACGCGUUUCCCUCCUAAGGAGAAGACUGCGGGUUCGAGUCCCGUAAGGAGCG | -0.228
GGUCCUUUGGCGUAAUGGUAACGCGUUUCCCUCCUAAGGAGAAGAUUGCGGGUUCGAGUCCCGUACGGAUCG | -0.176
AGUCCUUUGGCGUAAUGGUAACGCGUUUCCCUCCUAAGGAGAAGACUGCGGGUUCGAGUCCCGUAAGGAUCG | -0.27
ACUCCGUUGGCGUAAUGGUAACGCGUCUCCCUCCUAAGGAGACGAUUGCGGGUUCGAGUCCCGUACGGAGCG | -0.00269
ACUCCUUUGGCGUAAUGGUAACGCGUCUCCCUCCUAAGGAGACGAUUGCGGGUUCGAGUCCCGUACGGGGCG | -0.126
GUUCCAUUGGCGUAAUGGUAACGCGUUUCCCUCCUAAGGAGAAGAUUGCGGGUUCGAGUCCCGUAUGGAAUG | -0.0799
AUUCCGUUGGCGUAAUGGUAACGCGUUUCCCUCCUAAGGAGAAGACUGCGGGUUCGAGUCCCGUAUGGGUCG | -0.295
AGUCCUUUGGCGUAAUGGUAACGCGUUUCCCUCCUAAGGAGAAGACUGCGGGUUCGAGUCCCGUAUGGGGCG | -0.333
AUUCCAUUGGCGUAAUGGUAACGCGUCUCCCUCCUAAGGAGACGAUUGCGGGUUCGAGUCCCGUACGGAUCG | -0.206
GCUCCUUUGGCGUAAUGGUAACGCGUCUCCCUCCUAAGGAGAAGAUUGCGGGUUCGAGUCCCGUAUGGAUUG | -0.202
AGUCCAUUGGCGUAAUGGUAACGCGUUUCCCUCCUAAGGAGACGAUUGCGGGUUCGAGUCCCGUACGGAUCG | -0.215
AUUCCGUUGGCGUAAUGGUAACGCGUUUCCCUCCUAAGGAGACGAUUGCGGGUUCGAGUCCCGUAAGGAUCG | -0.155
GUUCCGUUGGCGUAAUGGUAACGCGUCUCCCUCCUAAGGAGAAGACUGCGGGUUCGAGUCCCGUAUGGGACG | -0.168
ACUCCGUUGGCGUAAUGGUAACGCGUCUCCCUCCUAAGGAGAAGACUGCGGGUUCGAGUCCCGUAAGGAGUG | -0.208
ACUCCGUUGGCGUAAUGGUAACGCGUCUCCCUCCUAAGGAGACGACUGCGGGUUCGAGUCCCGUACGGGUCG | -0.0414
ACUCCGUUGGCGUAAUGGUAACGCGUUUCCCUCCUAAGGAGACGACUGCGGGUUCGAGUCCCGUACGGGGCG | -0.275
GGUCCAUUGGCGUAAUGGUAACGCGUCUCCCUCCUAAGGAGACGACUGCGGGUUCGAGUCCCGUACGGAGCG | -0.0939
GCUCCGUUGGCGUAAUGGUAACGCGUUUCCCUCCUAAGGAGAAGACUGCGGGUUCGAGUCCCGUAUGGGGUG | -0.529
GCUCCUUUGGCGUAAUGGUAACGCGUCUCCCUCCUAAGGAGAAGAUUGCGGGUUCGAGUCCCGUAAGGGUCG | -0.143
AGUCCUUUGGCGUAAUGGUAACGCGUUUCCCUCCUAAGGAGAAGAUUGCGGGUUCGAGUCCCGUAAGGAGUG | -0.239
GUUCCUUUGGCGUAAUGGUAACGCGUCUCCCUCCUAAGGAGAAGACUGCGGGUUCGAGUCCCGUAAGGAUCG | -0.0008
AUUCCUUUGGCGUAAUGGUAACGCGUCUCCCUCCUAAGGAGACGACUGCGGGUUCGAGUCCCGUACGGGGCG | -0.54

Variant | yeast fitness (ln)
GCUCCGUUGGCGUAAUGGUAACGCGUUUCCCUCCUAAGGAGAAGAUUGCGGGUUCGAGUCCCGUAAGGAUCG | -0.0366
GCUCCGUUGGCGUAAUGGUAACGCGUCUCCCUCCUAAGGAGACGACUGCGGGUUCGAGUCCCGUACGGAAUG | -0.168
GGUCCAUUGGCGUAAUGGUAACGCGUCUCCCUCCUAAGGAGACGAUUGCGGGUUCGAGUCCCGUACGGAACG | -0.0442
AGUCCGUUGGCGUAAUGGUAACGCGUCUCCCUCCUAAGGAGAAGAUUGCGGGUUCGAGUCCCGUAUGGAGCG | -0.148
GGUCCGUUGGCGUAAUGGUAACGCGUUUCCCUCCUAAGGAGAAGACUGCGGGUUCGAGUCCCGUAUGGAGCG | -0.147
GCUCCUUUGGCGUAAUGGUAACGCGUUUCCCUCCUAAGGAGAAGACUGCGGGUUCGAGUCCCGUACGGAACG | -0.0654
ACUCCUUUGGCGUAAUGGUAACGCGUUUCCCUCCUAAGGAGACGAUUGCGGGUUCGAGUCCCGUAUGGGGCG | -0.279
GCUCCAUUGGCGUAAUGGUAACGCGUCUCCCUCCUAAGGAGAAGACUGCGGGUUCGAGUCCCGUAUGGAAUG | -0.28
AUUCCGUUGGCGUAAUGGUAACGCGUUUCCCUCCUAAGGAGAAGACUGCGGGUUCGAGUCCCGUACGGGAUG | -0.0706
GGUCCAUUGGCGUAAUGGUAACGCGUCUCCCUCCUAAGGAGACGAUUGCGGGUUCGAGUCCCGUACGGAGUG | -0.209
GCUCCAUUGGCGUAAUGGUAACGCGUUUCCCUCCUAAGGAGACGAUUGCGGGUUCGAGUCCCGUAAGGGGUG | -0.19
AUUCCGUUGGCGUAAUGGUAACGCGUCUCCCUCCUAAGGAGACGAUUGCGGGUUCGAGUCCCGUAAGGGUUG | -0.36
ACUCCUUUGGCGUAAUGGUAACGCGUCUCCCUCCUAAGGAGAAGAUUGCGGGUUCGAGUCCCGUAAGGAGCG | -0.0166
AUUCCGUUGGCGUAAUGGUAACGCGUUUCCCUCCUAAGGAGACGAUUGCGGGUUCGAGUCCCGUACGGGGCG | -0.183
AGUCCAUUGGCGUAAUGGUAACGCGUUUCCCUCCUAAGGAGAAGACUGCGGGUUCGAGUCCCGUACGGGGCG | -0.428
GUUCCGUUGGCGUAAUGGUAACGCGUCUCCCUCCUAAGGAGAAGAUUGCGGGUUCGAGUCCCGUACGGAGCG | -0.00475
AGUCCUUUGGCGUAAUGGUAACGCGUCUCCCUCCUAAGGAGAAGACUGCGGGUUCGAGUCCCGUACGGAACG | -0.102
AUUCCGUUGGCGUAAUGGUAACGCGUUUCCCUCCUAAGGAGAAGAUUGCGGGUUCGAGUCCCGUAUGGAGUG | -0.223
GGUCCGUUGGCGUAAUGGUAACGCGUUUCCCUCCUAAGGAGACGACUGCGGGUUCGAGUCCCGUACGGAGCG | -0.178
GCUCCAUUGGCGUAAUGGUAACGCGUUUCCCUCCUAAGGAGAAGAUUGCGGGUUCGAGUCCCGUAUGGAUUG | -0.174
GCUCCUUUGGCGUAAUGGUAACGCGUCUCCCUCCUAAGGAGACGACUGCGGGUUCGAGUCCCGUACGGGUCG | -0.152
GGUCCGUUGGCGUAAUGGUAACGCGUUUCCCUCCUAAGGAGAAGACUGCGGGUUCGAGUCCCGUAUGGAAUG | -0.194
AGUCCAUUGGCGUAAUGGUAACGCGUUUCCCUCCUAAGGAGAAGACUGCGGGUUCGAGUCCCGUACGGAGCG | -0.339
GUUCCGUUGGCGUAAUGGUAACGCGUCUCCCUCCUAAGGAGACGAUUGCGGGUUCGAGUCCCGUAUGGGAUG | -0.273
GGUCCGUUGGCGUAAUGGUAACGCGUUUCCCUCCUAAGGAGAAGAUUGCGGGUUCGAGUCCCGUAUGGGACG | -0.211
